Converted amounts (≈) assume the structure as drawn. The source made the active and inactive calls. The rule behind the calls is not given here.
Legend:
[1] = Metabolic stability in pooled human liver microsomes assessed as half life at 2 uM measured over 40 mins in presence of NADPH-cofactor system by HPLC-MS/MS analysis; assay type: ADME, Microsome
Outline: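 Pooled mixed-gender human liver microsomes at 0.42 mg protein/mL in 100 mM phosphate pH 7.4 with MgCl₂ and an NADPH-regenerating system. Test compound 2 μM, 1.6 % solvent, at 37 °C. Five time points over 40 min, stopped with acetonitrile, analysed by HPLC-MS/MS. t1/2 from the slope of ln(AUC) versus time. Controls lacked NADPH. Duplicates.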

[2] = test system: A2780; test: Cytotoxicity against human A2780 cells assessed as reduction in cell viability incubated for 72 hrs by SRB assay; assay type: toxicity, cell-based
[3] = test system: Mycobacteroides abscessus; test: Antibacterial activity against Mycobacterium abscessus; assay type: functional
[4] = test system: Mycobacteroides abscessus; test: Antibacterial activity against Mycobacterium abscessus ATCC 19977 expressing tomato RFP assessed as bacterial growth inhibition incubated for 3 days in MHII medium by RFP fluorescence based broth microdilution method; assay type: functional; conditions: ATCC 19977, 72 h, time 3 day
Outline: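 Broth microdilution in MHII broth with 0.05 % Tween 80, against the RFP-expressing strain. Twofold nine-point dilution series. Inoculum 5 x 10⁵ cells/mL from a mid-log preculture. Incubated 3 days at 37 °C. Read-out by RFP fluorescence (ex 544/em 590 nm). Controls were 1 % DMSO and 100 μM amikacin. MIC₉₀ from duplicates, averaged.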

[5] = test system: Mycobacterium intracellulare; test: Antibacterial activity against Mycobacterium intracellulare ATCC 35761 expressing tomato RFP assessed as bacterial growth inhibition incubated for 5 days in 7H9 medium by RFP fluorescence based broth microdilution method; assay type: functional; conditions: ATCC 35761, 120 h, time 5 day
Outline: (§1)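 Broth microdilution in 7H9 with 10 % ADS and 0.05 % Tween 80. Twofold nine-point dilution series. Inoculum 5 x 10⁵ cells/mL taken from a mid-log preculture. Incubation at 37 °C, 3 days for M. smegmatis and M. abscessus, 5 days for M. intracellulare. Read-out by RFP fluorescence (ex 544/em 590 nm). Controls were 1 % DMSO and 100 μM amikacin. MIC₉₀ from duplicates, averaged.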

[6] = Stability in human plasma at 1 uM measured over 120 mins by HPLC-MS/MS analysis; assay type: ADME, cell-free; conditions: 2 h
[7] = test system: Mycolicibacterium smegmatis; test: Antibacterial activity against Mycobacterium smegmatis mc2 155 expressing tomato RFP assessed as bacterial growth inhibition incubated for 3 days in 7H9 medium by RFP fluorescence based broth microdilution method; assay type: functional; conditions: mc2 155, 72 h, time 3 day; outline: as §1
[8] = test system: Mycobacterium tuberculosis; test: Antibacterial activity against Mycobacterium tuberculosis H37Rv ATCC 27294 assessed as bacterial growth inhibition incubated for 7 days in 7H9 medium by optical density based microplate reader analysis; assay type: functional; conditions: H37Rv ATCC 27294, 168 h, time 7 day
Outline: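 Compounds serially diluted in flat-bottom 96-well plates. Mid-log culture mixed in to a final OD₆₀₀ of 0.05. Sealed plates incubated in humidified boxes at 37 °C for 7 days with shaking at 80 rpm. Turbidity read at 600 nm. MIC₉₀ taken from dose–response curves. Two biological replicates, averaged.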

[9] = test system: Mycobacterium tuberculosis; test: Antibacterial activity against Mycobacterium tuberculosis; assay type: functional
[10] = test system: Mycobacteroides abscessus; test: Antibacterial activity against MMV688845-resistant Mycobacterium abscessus Bamboo 845R-2.1 harboring rpoB/beta subunit P473L mutation assessed as bacterial growth inhibition incubated for 3 days by optical density based analysis; assay type: functional; conditions: Bamboo 845R-2.1, 72 h, time 3 day
Outline: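 Tenfold-point twofold dilution series in 7H9, final DMSO 1 %. Final ranges typically 50–0.098 or 6.25–0.012 μM. Mid-log culture added to an initial OD₆₀₀ of 0.05 (5*10⁶ CFU/mL). Incubated 3 days at 37 °C with shaking at 110 rpm. Growth taken as OD₆₀₀ on day 3 minus day 0, as % of drug-free wells. MIC₉₀ read visually from the curves. Clarithromycin as control. Two biological replicates, averaged.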

[11] = test system: Mycobacteroides abscessus; test: Antibacterial activity against Mycobacterium abscessus ATCC 19977 expressing tomato RFP infected in human THP-1 cells assessed as bacterial growth inhibition incubated for 4 days in RPMI medium by RFP fluorescence based assay; assay type: functional; conditions: ATCC 19977, 96 h, time 4 day
Outline: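 RFP M. abscessus washed, moved into RPMI, filtered through 5 µm and opsonised with 10 % human serum for 30 min. THP-1 cells infected at MOI 5:1 with PMA 40 ng/mL for 4 h at 37 °C, then washed. Infected cells (1x10⁵/well) given a ten-point twofold series. Incubated 4 days at 37 °C, 5 % CO₂. Cells PFA-fixed and DAPI-stained. RFP quantified by imaging. Controls were DMSO and 1.5 µM bedaquiline. Duplicate.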

[12] = test system: HT-29; test: Cytotoxicity against human HT-29 cells assessed as reduction in cell viability incubated for 72 hrs by SRB assay; assay type: toxicity, cell-based
[13] = test system: A-375; test: Cytotoxicity against human A-375 cells assessed as reduction in cell viability incubated for 72 hrs by SRB assay; assay type: toxicity, cell-based
[14] = test system: HeLa; test: Cytotoxicity against human HeLa cells assessed as reduction in cell viability incubated for 72 hrs by SRB assay; assay type: toxicity, cell-based
[15] = test system: Mycobacteroides abscessus; test: Bactericidal activity against Mycobacterium abscessus ATCC 19977 assessed as reduction in viable bacteria incubated for 4 days by microplate dilution assay; assay type: functional; conditions: time 4 day
[16] = Stability in mouse plasma at 1 uM measured over 120 mins by HPLC-MS/MS analysis; assay type: ADME, cell-free; conditions: 2 h
[17] = test system: Mycobacteroides abscessus; test: Antibacterial activity against Mycobacterium abscessus Bamboo harboring inactive clarithromycin-sensitive erm41 C28 sequevar assessed as bacterial growth inhibition incubated for 3 days in 7H9 medium by optical density based method; assay type: functional; conditions: 72 h, time 3 day
[18] = Kinetic solubility of compound in PBS at 0.78 to 500 uM measured immediately by nephelometric method; assay type: physicochemical; conditions: buffer, dose 0.78-500 µM
Outline: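 DMSO stocks prediluted in DMSO, then diluted 1:50 into PBS (2 % DMSO final) and read immediately by nephelometry at 0.78–500 μM; blank-corrected data fitted by segmental regression; quadruplicates from one stock.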

[19] = Cytotoxicity against mouse NIH3T3 cells assessed as reduction in cell viability incubated for 72 hrs by SRB assay; assay type: toxicity, cell-based; conditions: mouse, NIH3T3 cells
[20] = test system: Mycobacteroides abscessus; test: Antibacterial activity against Mycobacterium abscessus ATCC 19977 expressing tomato RFP assessed as bacterial growth inhibition incubated for 3 days in 7H9 medium by RFP fluorescence based broth microdilution method; assay type: functional; conditions: ATCC 19977, 72 h, time 3 day; outline: as §1
[21] = test system: MCF7; test: Cytotoxicity against human MCF7 cells assessed as reduction in cell viability incubated for 72 hrs by SRB assay; assay type: toxicity, cell-based
[22] = test system: Mycobacteroides abscessus; test: Bactericidal activity against Mycobacterium abscessus ATCC 19977 assessed as reduction in viable bacteria at 6.25 to 12.5 uM incubated for 4 days by microplate dilution assay; assay type: functional, organism-based; conditions: dose 6.25-12.5 µM, time 4.0 day
[23] = test system: Mycobacteroides abscessus; test: Bactericidal activity against Mycobacterium abscessus ATCC 19977 assessed as reduction in viable bacteria at 3.13 uM incubated for 4 days by microplate dilution assay relative to control; assay type: functional; conditions: time 4 day
Outline: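 After 4 days in the microplate dilution assay, 10 µl samples (undiluted or 1:100) were plated on 7H10 with glycerol, ADS and 400 µg/mL hygromycin. Colonies counted after 4 days at 37 °C. Done in triplicate. CFU/mL compared with the inoculum counted before incubation.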

[24] = test system: Mycobacteroides abscessus; test: Bactericidal activity against Mycobacterium abscessus ATCC 19977 assessed as reduction in viable bacteria at 6.25 uM incubated for 4 days by microplate dilution assay relative to control; assay type: functional; conditions: time 4 day

| SMILES | t1/2 [1] | EC50 [2] | MIC90 [4] | MIC90 [5] | Stability [6] | MIC90 [7] | MIC90 [8] | MIC90 [10] | MIC50 [11] | MIC90 [11] | EC50 [12] | EC50 [13] | EC50 [14] | Stability [16] | MIC50 [17] | MIC90 [17] | Kinetic_solubility [18] | EC50 at 72 h [19] | MIC90 [20] | EC50 [21] | other results |
| --- | --- | --- | --- | --- | --- | --- | --- | --- | --- | --- | --- | --- | --- | --- | --- | --- | --- | --- | --- | --- | --- |
| O=C(N[C@H](Cc1ccccc1)C(=O)Nc1ccccc1N1CCOCC1)c1cccs1 | 1.7 min | > 30 µM | 12.5 µM (≈ 5.44 µg/mL) | 0.78 µM (≈ 0.34 µg/mL) | Stable | 0.78 µM (≈ 0.34 µg/mL) | 0.78 µM (≈ 0.34 µg/mL) | > 100 µM | 1.56 µM (≈ 0.679 µg/mL) | 12.5 µM (≈ 5.44 µg/mL) | > 30 µM | > 30 µM | > 30 µM | Unstable | 1.7 µM (≈ 0.74 µg/mL) | 4.4 µM (≈ 1.92 µg/mL) | 82 µM | > 30 µM | 6.25 µM (≈ 2.72 µg/mL) | > 30 µM | MIC90 [3]: 7 µM (≈ 3.05 µg/mL); MIC90 [9]: 1.2 µM (≈ 0.523 µg/mL); MBC99 [15]: 50 µM (≈ 21.8 µg/mL); Activity [22]: inactive |
| O=C(N[C@H](Cc1ccccc1)C(=O)Nc1ccccc1N1CCS(=O)(=O)CC1)c1ccccc1F | 1.5 min | > 30 µM | 1.56 µM (≈ 0.773 µg/mL) | 0.05 µM (≈ 0.0248 µg/mL) | Stable | 0.78 µM (≈ 0.387 µg/mL) | 0.2 µM (≈ 0.0991 µg/mL) | 42 µM (≈ 20.8 µg/mL) | 0.39 µM (≈ 0.193 µg/mL) | 6.25 µM (≈ 3.1 µg/mL) | > 30 µM | > 30 µM | > 30 µM | Stable | 0.23 µM (≈ 0.114 µg/mL) | 4.3 µM (≈ 2.13 µg/mL) | 64 µM | > 30 µM | 0.78 µM (≈ 0.387 µg/mL) | > 30 µM | Activity [23]: 95%; Activity [24]: 99% |
